Active and inactive are the calls of the source. No cut-off for these calls is given here.
System: not listed separately
Assay: Inhibition of calf intestinal adenosine deaminase type 1 by spectrophotometric assay
Design: species or system Bos taurus
Settings: not given
Outline: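 Commercial calf intestinal adenosine deaminase (type I) was assayed with adenosine as substrate plus the analogue, both in 0.05 M phosphate buffer, pH 7.0, at 25 °C. Mode of inhibition and Ki were derived from the kinetics.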

Compound | Ki
Nc1ncnc2c1ncn2[C@H]1O[C@@H]([C@H](O)CO)[C@@H](O)[C@@H]1O | Not Active

Same assay, conditions: read-out: Ki

Compound | Ki
Nc1ncnc2c1ncn2[C@H]1O[C@H]([C@@H](O)CO)[C@H](O)[C@@H]1O | 120 µM
Nc1ncnc2c1ncn2[C@H]1O[C@H]([C@H](O)CO)[C@H](O)[C@@H]1O | 240 µM
Nc1ncnc2c1ncn2[C@@H]1O[C@@H]([C@@H](O)CO)[C@@H](O)[C@H]1O | 120 µM
Nc1ncnc2c1ncn2[C@@H]1O[C@H]([C@H](O)CO)[C@H](O)[C@@H]1O | 670 µM
Nc1ncnc2c1ncn2[C@@H]1O[C@H]([C@@H](O)CO)[C@H](O)[C@H]1O | 180 µM

Organism: Bos taurus
Assay: Activity at calf intestinal adenosine deaminase type 1 by spectrophotometric assay
Settings: not given

Compound | Km | Vmax
C[C@H](O)[C@H]1O[C@@H](n2cnc3c(N)ncnc32)[C@H](O)[C@H]1O | 320 µM | 25 µmol/min/mg
C[C@H](O)[C@@H]1O[C@@H](n2cnc3c(N)ncnc32)[C@H](O)[C@@H]1O | 670 µM | 0.326 µmol/min/mg
C[C@@H](O)[C@@H]1O[C@@H](n2cnc3c(N)ncnc32)[C@H](O)[C@@H]1O | inactive | inactive
C[C@H](O)[C@H]1O[C@H](n2cnc3c(N)ncnc32)[C@@H](O)[C@@H]1O | inactive | inactive
C[C@@H](O)[C@@H]1O[C@H](n2cnc3c(N)ncnc32)[C@@H](O)[C@@H]1O | inactive | inactive
C[C@H](O)[C@H]1O[C@@H](n2cnc3c(N)ncnc32)[C@H](O)[C@@H]1O | 21 µM | 61 µmol/min/mg
C[C@@H](O)[C@H]1O[C@H](n2cnc3c(N)ncnc32)[C@@H](O)[C@@H]1O | inactive | inactive
Nc1ncnc2c1ncn2[C@@H]1O[C@@H]([C@@H](O)CO)[C@@H](O)[C@H]1O | 280 µM | 0.092 µmol/min/mg
Nc1ncnc2c1ncn2[C@H]1O[C@@H]([C@H](O)CO)[C@@H](O)[C@@H]1O | inactive | inactive
C[C@@H](O)[C@@H]1O[C@@H](n2cnc3c(N)ncnc32)[C@H](O)[C@H]1O | 230 µM | 0.105 µmol/min/mg
C[C@H](O)[C@@H]1O[C@H](n2cnc3c(N)ncnc32)[C@@H](O)[C@@H]1O | inactive | inactive
C[C@@H](O)[C@H]1O[C@@H](n2cnc3c(N)ncnc32)[C@H](O)[C@@H]1O | 78 µM | 0.792 µmol/min/mg
Nc1ncnc2c1ncn2[C@@H]1O[C@H]([C@@H](O)CO)[C@H](O)[C@H]1O | 260 µM | 0.178 µmol/min/mg
Nc1ncnc2c1ncn2[C@@H]1O[C@H](CO)[C@@H](O)[C@H]1O | – | 220 µmol/min/mg

— ChEMBL document CHEMBL3244227, “Hexofuranosyladenine nucleosides as substrates and inhibitors of calf intestinal adenosine deaminase” (J Med Chem, 1979)
